Article PMC3517057 (ChemMedChem, 2012)

How the values were obtained:
[1] = biological target: T1, mGlu5 (Rattus norvegicus, UniProt P31424); test: mGlu5 calcium mobilization assay; format: cell-based
[2] = tested on: 68 primary molecular targets (GPCRs, kinases, ion channels); test: Ricerca LeadProfilingScreen radioligand binding panel; conditions: 10 µM
[3] = biological target: T2, adenosine A3 receptor (Homo sapiens, UniProt P0DMS8); test: Ricerca LeadProfilingScreen radioligand binding, adenosine A3 receptor; conditions: 10 µM
T2 sequence (P0DMS8 1-318): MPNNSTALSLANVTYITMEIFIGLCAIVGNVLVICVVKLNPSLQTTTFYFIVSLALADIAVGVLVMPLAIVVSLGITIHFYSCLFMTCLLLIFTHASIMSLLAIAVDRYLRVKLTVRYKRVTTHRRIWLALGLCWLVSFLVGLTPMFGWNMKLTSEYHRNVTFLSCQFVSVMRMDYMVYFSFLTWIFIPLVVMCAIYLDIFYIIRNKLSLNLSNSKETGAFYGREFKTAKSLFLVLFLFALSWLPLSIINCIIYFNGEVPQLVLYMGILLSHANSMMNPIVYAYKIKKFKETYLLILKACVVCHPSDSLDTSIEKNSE
In short: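 The test compound was run at 10 µM in a commercial profiling panel of radioligand binding assays covering 68 primary molecular targets, including GPCRs, kinases and ion channels.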

[4] = biological target: rat mGlu5 (Rattus norvegicus, UniProt P31424); test: Glutamate-induced ERK1/2 phosphorylation in HEK293 cells expressing rat mGlu5; format: cell-based; conditions: 10 nM to 1 µM 18k
Sequence of rat mGlu5 (P31424 21-1203): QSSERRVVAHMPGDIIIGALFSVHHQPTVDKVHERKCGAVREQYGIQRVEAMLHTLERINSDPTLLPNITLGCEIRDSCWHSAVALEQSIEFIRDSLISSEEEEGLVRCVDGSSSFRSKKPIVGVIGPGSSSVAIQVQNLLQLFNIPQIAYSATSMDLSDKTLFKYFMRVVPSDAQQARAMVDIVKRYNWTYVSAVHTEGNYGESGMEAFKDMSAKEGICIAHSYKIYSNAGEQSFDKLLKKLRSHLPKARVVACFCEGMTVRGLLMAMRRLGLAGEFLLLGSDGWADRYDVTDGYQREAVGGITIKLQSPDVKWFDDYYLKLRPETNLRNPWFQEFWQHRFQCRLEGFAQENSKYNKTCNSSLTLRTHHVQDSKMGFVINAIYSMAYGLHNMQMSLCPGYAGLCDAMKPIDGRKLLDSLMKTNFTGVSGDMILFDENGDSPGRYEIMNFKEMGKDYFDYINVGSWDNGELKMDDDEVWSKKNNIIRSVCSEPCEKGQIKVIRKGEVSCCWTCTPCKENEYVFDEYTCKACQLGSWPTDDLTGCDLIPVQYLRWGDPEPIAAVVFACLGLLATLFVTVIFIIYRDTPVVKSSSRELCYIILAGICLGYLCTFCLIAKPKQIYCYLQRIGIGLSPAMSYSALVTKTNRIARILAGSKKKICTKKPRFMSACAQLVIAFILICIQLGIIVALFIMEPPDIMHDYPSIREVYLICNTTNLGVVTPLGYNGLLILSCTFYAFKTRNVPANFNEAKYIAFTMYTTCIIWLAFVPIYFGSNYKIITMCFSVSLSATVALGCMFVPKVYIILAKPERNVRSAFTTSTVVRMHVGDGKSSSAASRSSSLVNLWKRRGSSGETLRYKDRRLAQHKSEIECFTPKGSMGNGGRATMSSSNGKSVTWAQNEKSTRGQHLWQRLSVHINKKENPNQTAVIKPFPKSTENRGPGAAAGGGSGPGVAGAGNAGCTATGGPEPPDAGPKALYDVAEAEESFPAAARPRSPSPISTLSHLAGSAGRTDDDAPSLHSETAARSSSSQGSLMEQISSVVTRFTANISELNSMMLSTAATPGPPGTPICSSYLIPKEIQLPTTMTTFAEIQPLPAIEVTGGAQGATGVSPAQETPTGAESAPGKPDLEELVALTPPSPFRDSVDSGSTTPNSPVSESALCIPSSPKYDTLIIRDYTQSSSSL

[5] = Metabolic stability in human liver microsomes; format: in vitro ADME; conditions: 1 µM, 15 min, 37 °C, NADPH
In short: (§1)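 Test compound at 1 µM was incubated with human or mouse liver microsomes in phosphate buffer with NADPH cofactor, for 15 min at 37 °C with shaking.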

[6] = tested on: C57Bl/6J mice; test: Operant sensation seeking; format: in vivo
[7] = Protein binding in mouse plasma; format: in vitro ADME; conditions: rapid equilibrium dialysis
[8] = Metabolic stability in mouse liver microsomes; format: in vitro ADME; conditions: 1 µM, 15 min, 37 °C, NADPH
In short: as §1

[9] = Plasma and brain exposure after intraperitoneal dosing in mice; format: in vivo, male CD-1 mice; conditions: 10 mg/kg i.p.
In short: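 Male CD-1 mice received 10 mg/kg i.p. as a microsuspension in 10% tween 80, with two mice per time point. Brain and plasma were sampled at 0.5, 1, 3 and 6 h post dose.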

[10] = tested on: mGlu1–4 and mGlu6–8; test: Selectivity against other mGlu receptors; format: cell-based; conditions: 10 µM
[11] = tested on: mice; test: Marble burying model of anxiety; format: in vivo; conditions: for Inhibition of marble burying: 15 minute pretreatment; for Sedation: marble burying study, i.p., all dosing groups
In short: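 Mice were scored for burying glass marbles in deep bedding. Test compound or the MTEP positive control (15 mg/kg) was given i.p. in 10% tween 80 vehicle 15 min before testing. Testing ran from 15 to 45 min post dose, with n=12 per dosing group. Significance was P < 0.05 vs vehicle by Dunnett's test.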

[12] = biological target: T1, mGlu5; test: Effect on glutamate CRC in rat cortical astrocytes; format: cell-based; conditions: 300 nM, 1 µM, 30 µM 18k
[13] = Binding to mouse brain homogenates; format: in vitro ADME; conditions: rapid equilibrium dialysis
[14] = Exposure following oral dosing in mice; format: in vivo
[15] = tested on: mice; conditions: cited from earlier work
[16] = tested on: C57Bl/6J mice; conditions: low doses; cited from earlier work
[17] = mGlu5 calcium mobilization, average of at least three determinations

T1 sequence (P31424 21-1203): as above

N#Cc1cnc(Nc2nc3ccccc3o2)nc1-c1cccs1 [18ee]
IC50 [1, 17]: > 10000 nM

COc1ccccc1-c1nc(Nc2nc3ccccc3o2)ncc1C#N [18g]
IC50 [1, 17]: 62 ± 10 nM

N#Cc1cnc(Nc2nc3ccccc3o2)nc1-c1ccc(F)cc1 [18k]
Inhibition of radioligand binding in 68-target panel [2]: inhibition of more than 50% of radioligand binding was observed only in the adenosine A3 receptor assay
inhibition of binding [3]: 73%
Effect on ERK1/2 phosphorylation response to glutamate [4]: blocked the effect of glutamate in a concentration dependent manner
IC50 [1, 17]: 91 ± 22 nM
Stability in liver microsomes [5]: Enhanced stability relative to 13
Efficacy in OSS ([6]; both 30 and 56.6 mg/kg doses i.p., P < 0.05 vs. vehicle): significant efficacy
Progressive ratio responding for OSS stimuli ([6]; i.p., dose response): dose dependently reduced progressive ratio responding for OSS stimuli
Effect on responding for a food reinforcer ([6]; i.p., food control): no significant effects
bound to mouse plasma [7]: 99.4%
Stability in liver microsomes [8]: Enhanced stability relative to 13
Brain AUC [9]: 1006 ng·h/g
Plasma AUC [9]: 224 ng·h/mL
Brain [ ] ([9]; 0.5 h): 136 ng/mL
Brain:Plasma ratio ([9]; 0.5 h): 4.3
Plasma [ ] ([9]; 0.5 h): 31.8 ng/mL
average brain concentration ([9]; 30 minutes): 0.41 µM
Brain [ ] ([9]; 1 h): 283 ng/mL
Brain:Plasma ratio ([9]; 1 h): 4.4
Plasma [ ] ([9]; 1 h): 64.7 ng/mL
brain concentration ([9]; 1 hour post dose): 850 nM
Brain [ ] ([9]; 3 h): 193 ng/mL
Brain:Plasma ratio ([9]; 3 h): 4.3
Plasma [ ] ([9]; 3 h): 45.4 ng/mL
Brain [ ] ([9]; 6 h): 68 ng/mL
Brain:Plasma ratio ([9]; 6 h): 7.4
Plasma [ ] ([9]; 6 h): 9.2 ng/mL
brain to plasma ratio ([9]; exposure ratio, to 1): more than 4
Activity against other mGlu receptors [10]: no observable activity
Inhibition of marble burying ([11]; 56.6 mg/kg i.p. (highest dose), P < 0.05 vs. vehicle): Significant inhibition of marble burying
Sedation [11]: No sedation was observed
Effect on glutamate concentration response curve [12]: induced a rightward shift in the glutamate concentration response curve (CRC) and reduced the maximal effect of glutamate
bound to mouse brain homogenates [13]: 99.5%
Exposure in plasma and brain [14]: no exposure above detectable limits in either plasma or brain

N#Cc1cnc(Nc2nc3ccccc3o2)nc1-c1ccc(C(F)(F)F)cc1 [18m]
IC50 [1, 17]: > 30000 nM

CCOc1ccccc1-c1nc(Nc2nc3ccccc3o2)ncc1C#N [18r]
IC50 [1, 17]: 6580 ± 1670 nM

N#Cc1cnc(Nc2nc3ccccc3o2)nc1-c1ccc(F)c(F)c1 [18t]
IC50 [1, 17]: 2580 ± 1170 nM

N#Cc1cnc(Nc2nc3ccccc3o2)nc1-c1ccc(Cl)cc1F [18y]
IC50 [1, 17]: 375 ± 90 nM

COc1cc(F)ccc1-c1nc(Nc2nc3ccccc3o2)ncc1C#N [18z]
IC50 [1, 17]: 217 ± 10 nM

Cc1cccc(C#Cc2ccccc2)n1 [MPEP]
Efficacy in marble burying model [15]: effective

Cc1nc(C#Cc2cccnc2)cs1 [MTEP, reference compound]
Inhibition of marble burying ([11]; 15 mg/kg i.p., positive control): Robust inhibition of marble burying
Sedation [11]: No sedation was observed

OCCN1CCN(CC/C=C2/c3ccccc3Sc3ccc(C(F)(F)F)cc32)CC1 [cis-flupenthixol]
Responding for OSS stimuli [16]: increased responding for OSS stimuli

N#Cc1cnc(Nc2nc3ccccc3o2)nc1-c1ccccc1 [compound 13]
IC50 [1, 17]: 89 ± 32 nM
IC50 ([1]; original batch of virtual screen hit (ChemDiv), 10-point CRC): 75 nM

CN1CC(=O)NC1=NC(=O)Nc1cccc(Cl)c1 [fenobam]
Efficacy in marble burying model [15]: effective
